Screening data from PubChem BioAssay.
The list is not random: actives were taken first. Their share in the collection is about 2.1%.
ARNT-TACC3 inh: ARNT/TACC3 interaction disruption; AlphaScreen His-ARNT PAS-B/GST-TACC3 binding, luminescence; TACC3 fragment carries E629A point mutation; inhibition, % at 9.99 µM; 0.66% of 390,000 active; AID 623870;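 active = mean inhibition of replicates at least 50% and at least half of replicates each reaching 50%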;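 also: 0% = complete ARNT plus TACC3 wells and 100% = ARNT alone without TACC3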
Cardiac RTF inh: cardiac RTF calcium desensitization; IANBD-labeled cardiac RTF, Ca2+ fluorescence; AID 493244; inhibition, % at 7.15 µM; P19429+P45379; 0.12% of 340,000 active;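 active = inhibition above the mean inhibition of all tested compounds plus 3 SD, cut at about 17% in these data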;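 also: assay run at fixed EC70 calcium of 1.6 mM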
RTF Ca sens act: increases calcium sensitivity of human cardiac regulated thin filaments. P19429+P45379. IANBD-labeled TnC RTF fluorescence at EC20 calcium; 0% EC20 calcium, 100% full calcium. activation, % at 7.2 µM. 0.24% of 340,000 active. AID 493008;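 active = activation above the mean over all tested compounds plus 3 SD, cut at about 30% in these data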;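 also: rise in fluorescence read as greater calcium sensitivity of cardiac thin filaments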
UCH37 DUB inh: human UCH37 deubiquitinating enzyme inhibition; Q9Y5K5; purified proteasome/UCH37, Ub-AMC cleavage fluorescence; inhibition, % (no concentration beside the values); 0.33% of 330,000 active;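 active = mean inhibition over replicate wells above about 20%, limit read from the data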;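 also: 0% = compound-free wells with enzyme and 100% = wells lacking proteasome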
Target sequence (Q9Y5K5 whole entry, looked up): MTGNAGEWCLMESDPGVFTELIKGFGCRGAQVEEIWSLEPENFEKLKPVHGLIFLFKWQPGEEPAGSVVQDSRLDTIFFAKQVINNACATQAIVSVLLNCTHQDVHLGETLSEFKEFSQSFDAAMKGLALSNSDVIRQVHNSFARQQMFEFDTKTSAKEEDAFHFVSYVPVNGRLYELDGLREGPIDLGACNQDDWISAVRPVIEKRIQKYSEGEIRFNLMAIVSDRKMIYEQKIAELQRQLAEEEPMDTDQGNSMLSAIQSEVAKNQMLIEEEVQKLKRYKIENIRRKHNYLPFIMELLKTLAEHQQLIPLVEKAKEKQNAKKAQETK
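assay system = human UCH37 enzyme supplied as purified proteasome complex | amount = proteasome at 0.15 nM in the dispensed enzyme solution | schedule = 30 min compound-proteasome preincubation then 25 min substrate reaction, room temperature | measured by = fluorescence, ex 355 nm, em 460 nm | benchmarks = no-proteasome wells (full inhibition) and compound-free wells (no inhibition)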
SUMO Mot1 rescue: blocks SUMOylation pathway, rescuing yeast Mot1-301 growth; S. cerevisiae Mot1-301 growth rescue, ATP luminescence, 38.5C; percent above DMSO median, 100 means doubled; growth rescue, % at 18.8 µM; 1% of 320,000 active;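 active = every valid replicate shows activation above 250% relative to neutral control wells; inactive = the rest, any valid replicate at or below 250%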;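 also: OY570 slx delta 5 strain wells were the positive control but not used for scaling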
Efflux pump inh: blocks antifungal efflux pumps in multiplex yeast assay | S. cerevisiae Candida pump triplex, Nile Red efflux | inhibition, % at 10 µM | 0.44% of 330,000 active;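 active = plate passing quality check with inhibition over a set limit, or well fluorescence over plate mean plus 4 SD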;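 also: Nile Red retained in pooled yeast measured as flow cytometry median fluorescence; 0% = buffer negative control and 100% = Enniatin B positive control; higher means more Nile Red kept so more efflux inhibition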
* = called active by the depositor.

What do the screens show for `CCOC(C)=Nn1c2nc3ccccc3nc2c2c(=O)n(CC(C)C)c(C)nc21`?
UCH37 DUB inh: 5

Results for Cc1cccc(/C=N/NC(=O)c2ccncc2)n1 ?
ARNT-TACC3 inh: 63*; Cardiac RTF inh: -2; RTF Ca sens act: -5; SUMO Mot1 rescue: -6; Efflux pump inh: 0

What do the screens show for `N#CC(C#N)=C1C=CC=CN1/C(=C\c1ccco1)C(=O)c1ccc(Br)cc1`?
ARNT-TACC3 inh: -22; Cardiac RTF inh: -13; RTF Ca sens act: 9; UCH37 DUB inh: -9; SUMO Mot1 rescue: 291*; Efflux pump inh: 1

Results for COc1ccccc1C1=Nn2c(nnc2C2CCCCC2)SC1 ?
ARNT-TACC3 inh: 6; Cardiac RTF inh: -2; RTF Ca sens act: 4; UCH37 DUB inh: 2; SUMO Mot1 rescue: 354*; Efflux pump inh: 0

What do the screens show for `Clc1cccc(Cl)c1CSc1nnc(CN2CCOCC2)n1-c1ccccc1`?
ARNT-TACC3 inh: -11; Cardiac RTF inh: 5; RTF Ca sens act: -5; UCH37 DUB inh: 0; SUMO Mot1 rescue: 3; Efflux pump inh: 0

What do the screens show for `S=C(Nc1ccc2nsnc2c1)N1CCCCC1`?
ARNT-TACC3 inh: 29*; Cardiac RTF inh: -3; RTF Ca sens act: -1; UCH37 DUB inh: 7; SUMO Mot1 rescue: -8; Efflux pump inh: 0

What do the screens show for `O=C(O)c1cccc(C(=O)O)c1`?
ARNT-TACC3 inh: -4; Cardiac RTF inh: -9; RTF Ca sens act: 11; UCH37 DUB inh: 4; SUMO Mot1 rescue: 384*; Efflux pump inh: 0

Results for CCOc1ccc(C=NNc2nncc(-c3ccccc3)n2)cc1OC ?
UCH37 DUB inh: 3

Results for O=C(NCc1ccco1)C1CC(c2ccc(C(F)(F)F)cc2)=NO1 (stereo not drawn) ?
ARNT-TACC3 inh: 4; Cardiac RTF inh: 1; RTF Ca sens act: -8; UCH37 DUB inh: 27*; SUMO Mot1 rescue: 6; Efflux pump inh: 0

What do the screens show for `CCC(=NNC(=O)COc1ccccc1OC)C(CC)=NNC(=O)COc1ccccc1OC`?
UCH37 DUB inh: 2

How did COc1ccc(C=NNC(=O)c2ccc3nc[nH]c3c2)c(OC)c1OC do in these assays?
UCH37 DUB inh: 5

Results for O=C(NCc1cccnc1)C(=O)NN=Cc1ccccc1[N+](=O)[O-] ?
UCH37 DUB inh: 6

How did N#CC(=NO)c1nc(-c2ccccc2)cs1 do in these assays?
UCH37 DUB inh: 6

What do the screens show for `CC(=NOC(=O)c1c(F)cccc1F)c1nccs1`?
UCH37 DUB inh: 2

Results for COc1ccc(C(=O)N/N=C/c2c(CO)cnc(C)c2O)cc1 ?
ARNT-TACC3 inh: 72*; Cardiac RTF inh: 2; RTF Ca sens act: -3; SUMO Mot1 rescue: 3; Efflux pump inh: 0

Results for O=C(c1ccc2c(c1)N(Cc1ccc(F)cc1)CCS2)N1CCOCC1 ?
ARNT-TACC3 inh: 8.5*; Cardiac RTF inh: -8; RTF Ca sens act: 3; UCH37 DUB inh: -76; SUMO Mot1 rescue: -6; Efflux pump inh: 0

How did COc1ccc(S(=O)(=O)N2CCCCCC2)cc1NC(=O)c1ccccc1 do in these assays?
ARNT-TACC3 inh: -9; Cardiac RTF inh: -4; RTF Ca sens act: 3; UCH37 DUB inh: 0; SUMO Mot1 rescue: 309*; Efflux pump inh: 0

What do the screens show for `S=c1[nH]nc(-c2ccccn2)n1N=Cc1ccco1`?
UCH37 DUB inh: 4

What do the screens show for `CC1CCN(S(=O)(=O)c2ccc(C(=O)Nc3nnc(-c4ccncc4)o3)cc2)CC1`?
Cardiac RTF inh: 8; RTF Ca sens act: -6; UCH37 DUB inh: 3; SUMO Mot1 rescue: -1; Efflux pump inh: 0

What do the screens show for `COc1cc(C=NNC(=O)CCn2nnc3ccccc32)ccc1O`?
UCH37 DUB inh: -1

What do the screens show for `CC1(c2nnc(Cc3ccccc3)o2)CC(c2ccc(Cl)cc2)=NO1` (stereo not drawn)?
ARNT-TACC3 inh: 1; Cardiac RTF inh: 3; RTF Ca sens act: -6; UCH37 DUB inh: 28*; SUMO Mot1 rescue: 12

Results for CCCCNC(=O)N(O)C1N(N=Cc2cccs2)C(=S)SC1(C)C (stereo not drawn) ?
UCH37 DUB inh: 10

What do the screens show for `O=C(NCCO)c1ccc(Oc2ccc(C(F)(F)F)cc2[N+](=O)[O-])cc1`?
ARNT-TACC3 inh: -31; Cardiac RTF inh: -5; RTF Ca sens act: 7; UCH37 DUB inh: 1; SUMO Mot1 rescue: 440; Efflux pump inh: 0

How did Cc1ccc(S(=O)(=O)NN=Cc2cc(Br)ccc2O)cc1 do in these assays?
UCH37 DUB inh: 5

What do the screens show for `CC(=NNC(=O)CCC(=O)Nc1ccc(C)c(C)c1)C1CC1`?
UCH37 DUB inh: 1

What do the screens show for `Cc1ccc(NN2C(=O)C=C(c3ccc(Cl)cc3)C2=O)cc1`?
ARNT-TACC3 inh: -2; Cardiac RTF inh: -2; RTF Ca sens act: -6; SUMO Mot1 rescue: 572*; Efflux pump inh: 0

What do the screens show for `COc1cccc(CC(=O)Nc2ccc3c(c2)CCC3)c1`?
ARNT-TACC3 inh: -7; Cardiac RTF inh: -17; RTF Ca sens act: 0; UCH37 DUB inh: 0; SUMO Mot1 rescue: 127; Efflux pump inh: 0

What do the screens show for `C=CCN1C(=O)C(Cc2ccc(Br)cc2)SC1=NN=Cc1ccco1` (stereo not drawn)?
UCH37 DUB inh: 1

How did COCc1cc(C)nc(OCC(=O)NN=Cc2ccccc2O)c1C#N do in these assays?
UCH37 DUB inh: -4

Results for Cc1ccc2c(c1)cc(CN(Cc1ccc3c(c1)OCO3)C(=O)c1ccccc1)c1nnnn12 ?
ARNT-TACC3 inh: 0; Cardiac RTF inh: -40; RTF Ca sens act: -2; UCH37 DUB inh: 3; SUMO Mot1 rescue: 336*; Efflux pump inh: 0

What do the screens show for `C[C@H](CO)N1C[C@H](C)[C@H](CN(C)C)Oc2ccc(NC(=O)Nc3ccc(F)cc3)cc2C1=O`?
ARNT-TACC3 inh: 46*

What do the screens show for `CC1(C)SC(=S)N(N=Cc2ccccc2O)C1N(O)C(=O)Nc1ccccc1` (stereo not drawn)?
UCH37 DUB inh: 2

What do the screens show for `O=C(O)c1cccc(Cn2c(Cl)c(/C=N/Nc3ccccc3)sc2=O)c1`?
ARNT-TACC3 inh: -7; Cardiac RTF inh: -8; RTF Ca sens act: 1; SUMO Mot1 rescue: 279*; Efflux pump inh: 0

How did O=C(Cc1ccc(Br)cc1)NC1CCN(Cc2ccccc2)CC1 do in these assays?
ARNT-TACC3 inh: 3; Cardiac RTF inh: -5; RTF Ca sens act: 0; UCH37 DUB inh: 1; SUMO Mot1 rescue: 283*; Efflux pump inh: 0

Results for CCc1ccc([C@@H]2CC=C(C(=O)O)[C@H](c3ccccc3F)N2S(=O)(=O)c2ccc(C)cc2)cc1 ?
ARNT-TACC3 inh: -4; Cardiac RTF inh: -1; RTF Ca sens act: -3; UCH37 DUB inh: 3; SUMO Mot1 rescue: 302*; Efflux pump inh: 0

Results for CCC(=O)NC(/C=C/c1ccccc1)c1cc([N+](=O)[O-])c2cccnc2c1O (stereo not drawn) ?
SUMO Mot1 rescue: 1; Efflux pump inh: 0

Results for O=S(=O)(Nc1nc2ccccc2nc1N1CCN(c2ccccc2)CC1)c1ccc(F)cc1 ?
Cardiac RTF inh: -22; RTF Ca sens act: -3; UCH37 DUB inh: 4; SUMO Mot1 rescue: 526*; Efflux pump inh: 0

Results for CCCCN1C(=O)/C(=C/C=C2\Oc3ccccc3N2CC)SC1=S ?
ARNT-TACC3 inh: -4; Cardiac RTF inh: -241; RTF Ca sens act: 186*; UCH37 DUB inh: 6
